Published values gathered from unrelated publications.
Compare with care: the assays were run in different laboratories.
PIK3CA C420R: Phosphatidylinositol 4,5-bisphosphate 3-kinase catalytic subunit alpha isoform (PIK3CA, Homo sapiens, UniProt P42336, C420R)
PIK3CA E542K: Phosphatidylinositol 4,5-bisphosphate 3-kinase catalytic subunit alpha isoform (PIK3CA, Homo sapiens, UniProt P42336, E542K)
PIK3CA H1047L: Phosphatidylinositol 4,5-bisphosphate 3-kinase catalytic subunit alpha isoform (PIK3CA, Homo sapiens, UniProt P42336, H1047L)
PIK3CA: Phosphatidylinositol 4,5-bisphosphate 3-kinase catalytic subunit alpha isoform (PIK3CA, Homo sapiens, UniProt P42336)
PIK3CA M1043I: Phosphatidylinositol 4,5-bisphosphate 3-kinase catalytic subunit alpha isoform (PIK3CA, Homo sapiens, UniProt P42336, M1043I)
PIK3CA H1047Y: Phosphatidylinositol 4,5-bisphosphate 3-kinase catalytic subunit alpha isoform (PIK3CA, Homo sapiens, UniProt P42336, H1047Y)
PIK3CA E545K: Phosphatidylinositol 4,5-bisphosphate 3-kinase catalytic subunit alpha isoform (PIK3CA, Homo sapiens, UniProt P42336, E545K)
PIK3CA Q546K: Phosphatidylinositol 4,5-bisphosphate 3-kinase catalytic subunit alpha isoform (PIK3CA, Homo sapiens, UniProt P42336, Q546K)

SMILES	target	read-out	technique	tested at	remaining binding
CN(C)c1ncc(F)c(-c2cnn3ncccc23)n1	PIK3CA C420R	binding		1 µM	46%
c1cncc(-c2cccc(Nc3nccc(NC4CCCCC4)n3)c2)c1	PIK3CA E542K	binding	competition with immobilised ligand	10 µM	88%
C[C@@H](c1ccc(-n2cnc3c(N)ncnc32)cc1)N1CCc2nn(C)c(Cc3ccccc3)c2C1=O	PIK3CA H1047L	binding	competition with immobilised ligand	0.1 µM	63%
Cc1c(-c2ccccc2)oc2c(C(=O)OCCN3CCCCC3)cccc2c1=O	PIK3CA	cell-free assay	competition with immobilised ligand	0.1 µM	100%
CNC(=O)[C@@H]1CC[C@@H](n2c(-c3ccc4cnccc4c3)nc3ccc(C(=O)NCc4cccc(C(N)=O)c4)cc32)C1	Phosphatidylinositol 4,5-bisphosphate 3-kinase catalytic subunit alpha isoform (PIK3CA, Homo sapiens, UniProt P42336, E545A)	binding	competition with immobilised ligand	1 µM	89%
COc1ccnn2ncc(-c3ccnc(N(C)C)n3)c12	PIK3CA E542K	binding		1 µM	95%
CN1CCN(c2cnc3c(C4CCN(C(=O)c5ccc(OC(F)(F)F)cc5N)CC4)ncnc3c2)CC1	PIK3CA E542K	cell-free assay	competition with immobilised ligand	1 µM	100%
CN1CCN(c2ccc(Nc3nccc(-c4ccccc4)n3)cc2C(F)(F)F)CC1	PIK3CA M1043I	binding		10 µM	92%
C[C@@H]1CCN(c2nccc(-c3cnn4ncccc34)n2)C1	PIK3CA M1043I	binding		1 µM	98%
O=C(c1ccc(Nc2ncc(Cl)c(-c3cc4ccccc4s3)n2)cc1)N1CCC(N2CCCC2)CC1	PIK3CA E542K	binding	competition with immobilised ligand	1 µM	97%
O=C(NS(=O)(=O)c1ccc(NCC2CCOCC2)c([N+](=O)[O-])c1)c1ccc(N2CCN(Cc3ccc(C(F)(F)F)cc3-c3ccc(Cl)cc3)CC2)cc1Oc1cnc2[nH]ccc2c1	PIK3CA H1047Y	cell-free assay	competition with immobilised ligand	1 µM	67%
CN(C)c1nccc(-c2cnn3ncccc23)n1	PIK3CA E545K	binding		1 µM	83%
CCN(CC)Cc1cc(Nc2ccnc3cc(Cl)ccc23)ccc1O	PIK3CA	cell-free assay	competition with immobilised ligand	10 µM	93%
O=C(NCCCN1CCOCC1)c1ccc(Nc2ncc(Cl)c(-c3ccc(Cl)s3)n2)cc1	PIK3CA E545K	binding	competition with immobilised ligand	1 µM	71%
C=CC(=O)N1CCC(C(=O)NCC(=O)N2CCN(c3nc(-c4cnc(N)nc4C(F)F)nc(N4CCOCC4)n3)CC2)CC1	PIK3CA	binding	competition with immobilised ligand	1 µM	0.4%
O=C(NCCCN1CCOCC1)c1ccc(Nc2nccc(-c3cc4ccccc4s3)n2)cc1	PIK3CA C420R	binding	competition with immobilised ligand	1 µM	89%
COc1cnc(Nc2cccc(S(N)(=O)=O)c2)nc1N1CCN(c2ccccc2)C(=O)C1	PIK3CA	binding	competition with immobilised ligand	1 µM	100%
CN(C)c1nccc(-c2cnc3ncccn23)n1	PIK3CA E545K	binding		1 µM	82%
C[C@H](c1cccc(C#N)c1)n1cc(Cl)cc(C(N)=O)c1=N	PIK3CA Q546K	cell-free assay	competition with immobilised ligand	1 µM	100%

SMILES	target	read-out	technique	tested at	remaining binding
O=C(c1ccc(Nc2nccc(-c3cc4ccccc4s3)n2)cc1)N1CCC(N2CCCC2)CC1	PIK3CA H1047Y	binding	competition with immobilised ligand	1 µM	61%
O=C(Nc1c[nH]nc1C(=O)NC1CCNCC1)c1cc(F)cc(F)c1	PIK3CA Q546K	binding	competition with immobilised ligand	1 µM	100%
C[C@@H]1CN(c2cc(-c3n[nH]c4ccc(OC5(C)CC5)cc34)ncn2)C[C@H](C)O1	PIK3CA H1047L	cell-free assay	competition with immobilised ligand	0.1 µM	87%
CN1CCN(c2ccc(Nc3nccc(-c4cccc([N+](=O)[O-])c4)n3)cc2C(F)(F)F)CC1	PIK3CA E542K	binding		10 µM	36%
O=C(NCC1CCOCC1)c1n[nH]cc1NC(=O)c1c(F)cccc1F	PIK3CA	binding	competition with immobilised ligand	1 µM	100%
O=C(c1ccc(Nc2ncc(Cl)c(-c3ccc(Cl)s3)n2)cc1)N1CCC(N2CCCC2)CC1	PIK3CA E542K	binding	competition with immobilised ligand	1 µM	100%
CN(CCCC(F)(F)F)c1nccc(-c2cnn3ncccc23)n1	PIK3CA E545K	binding		1 µM	100%
CCN1CCN(Cc2ccc(C(=O)Nc3ccc(C)c(Oc4ccc5c(c4)CC(=O)N5)c3)cc2C(F)(F)F)CC1	PIK3CA C420R	binding	competition with immobilised ligand	1 µM	100%
CN(c1ccnc(CNc2nc(Nc3ccc4c(c3)CC(=O)N4)ncc2C(F)(F)F)n1)S(C)(=O)=O	PIK3CA E545K	cell-free assay	competition with immobilised ligand	1 µM	100%
COc1ncc2cc3ccccc3nc2c1C#N	PIK3CA E542K	cell-free assay	competition with immobilised ligand	5 µM	100%
N[C@@H]1CCN(c2nccc(-c3cnn4ncccc34)n2)C1	PIK3CA E545K	binding		1 µM	100%
Cc1cnc(Nc2ccc(C(=O)N3CCC(N4CCCC4)CC3)cc2)nc1-c1cc2ccccc2s1	PIK3CA C420R	binding	competition with immobilised ligand	1 µM	83%
CCC(=N\O)/C(C)=C/c1ccc(F)cc1	PIK3CA E542K	cell-free assay	competition with immobilised ligand	1 µM	100%
CC1CCCN1c1nccc(-c2cnn3ncccc23)n1 (stereo not shown)	PIK3CA E542K	binding		1 µM	43%
CCCOc1ccc([C@H]2[C@H](C(=O)O)[C@@H](c3ccc4c(c3)OCO4)CN2CC(=O)Nc2c(CC)cccc2CC)cc1	PIK3CA	cell-free assay	competition with immobilised ligand	1 µM	80%
COc1cnc(Nc2cccc(S(N)(=O)=O)c2)nc1N1CCN(c2ccccc2)CC1	PIK3CA E545K	binding	competition with immobilised ligand	1 µM	72%
O=C(NCCCC1CCCCC1)c1ccc(CNC(=O)c2cnn(-c3ccccc3)c2C(F)(F)F)cc1	PIK3CA M1043I	cell-free assay	competition with immobilised ligand	0.1 µM	68%
Nc1ncc2c(n1)-c1c([nH]c3ccc(C#CC4CC4)cc13)CCCC2	PIK3CA Q546K	binding	competition with immobilised ligand	1 µM	98%
